Results gathered from unrelated publications.
Compare with care: the assays were run in different laboratories.
Target: Phosphorylase b kinase gamma catalytic chain, skeletal muscle/heart isoform (PHKG1, Homo sapiens, UniProt Q16816)

For `O=c1[nH]c2ccccc2n1C1CCN(Cc2ccc(-c3[nH]c4cc5ncnc5cc4nc3-c3ccccc3)cc2)CC1`, the remaining signal was 106% (cell-free assay; 0.5 µM).
`N#CC1(c2ccccn2)CCN(Cc2cc(C(=O)O)c(=O)n3ccccc23)CC1` has a remaining binding of 100% (cell-free assay, competition with immobilised ligand; 1 µM).
With `COc1ncccc1-c1cnn2ccc(N3CCN(C(=O)OC(C)C)CC3)nc12` the remaining binding was 100% (binding, competition with immobilised ligand; 1 µM).
The inhibition of `COc1cc(Nc2ncc(F)c(Nc3ccc4c(n3)NC(=O)C(C)(C)O4)n2)cc(OC)c1OC` is reported as 29% (binding; 10 µM).
`Cn1cncc1[C@@](O)(COc1ccc(C#N)cc1-c1ccc(OC(F)(F)F)cc1)c1ccc(C#N)cc1` has a remaining binding of 95% (cell-free assay, competition with immobilised ligand; 1 µM).
For `CC(C)(C)c1cc(C=C(C#N)C#N)cc(Br)c1O`, the remaining activity was 96.7% (enzyme activity, inhibitor; 0.5 µM).
`Cn1cc(-c2cc(F)cc(N3CCn4c(cc5c4CCCC5)C3=O)c2CO)cc(Nc2ccc(N3CCN(C4COC4)CC3)cn2)c1=O` gave an inhibition of 6% (enzyme activity, inhibitor; 0.1 µM).
With `Cc1nn(C)cc1-c1nc2c(N3CCN(Cc4ccc(Cl)cc4)CC3)c(Cl)cnc2[nH]1` the remaining binding was 100% (binding, competition with immobilised ligand; 1 µM).
`Nc1ncc(-c2nc(N3CCOCC3)nc(N3CCOCC3)n2)c(C(F)F)n1` gave a remaining binding of 94% (binding, competition with immobilised ligand; 10 µM).
With `Cn1cc(-c2cccc(N3CCc4c(sc5c4CC(C)(C)C5)C3=O)c2CO)cc(Nc2ccncn2)c1=O` the inhibition was 6% (enzyme activity, inhibitor; 1 µM).
